Compounds with a hit are over-represented: about 2.7% of the library has one in this group of screens.
ARFGAP1 inhibitor: inhibits rat ARF GTPase activating protein 1; 0.26% of 360,000 active; Arfgap1-stimulated ARF1 GTP hydrolysis, GDP FP detection; inhibition, % at 16.5 µM;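 active = inhibition above a per-plate limit, mean inhibition of low control wells plus 3 SD, cut at about 25% in these data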;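 note: 0% = DMSO wells with enzyme and 100% = wells lacking Arfgap1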
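Material: rat Arfgap1 catalytic domain, aa 1-136; also added: human ARF1(Δ1-17)-GTP substrate; compound dosing: one concentration, 16.5 µM, DMSO 1.26%; incubation: GTP hydrolysis reaction 2 h at 25 °C; measured by: Tracer-displacement fluorescence polarization with EDTA stop, 620/688 nm; evaluation: % inhibition from polarization; repeats: one replicate per compound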
ASAP1 inh: inhibitors of human ASAP1 ArfGAP activity. ASAP1-stimulated ARF1 GTP hydrolysis, GDP FP detection. inhibition, % at 16.5 µM. Q9ULH1. AID 624377. 0.19% of 360,000 active; in the data active = inhibition above about 25%;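 note: 0% = vehicle with enzyme and substrate and 100% = no enzyme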
PAFAH1B2 inh: inhibitors of human PAFAH1B2; P68402; inhibition, % at 3.39 µM; recombinant PAFAH1B2, FP-rhodamine activity probe, fluorescence polarization; 1.2% of 340,000 active; AID 492953;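 active = inhibition above the mean of all tested compounds plus 3 SD, cut at about 24% in these data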;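 note: 0% = enzyme with DMSO and 100% = wells lacking PAFAH1B2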
Target sequence (P68402 whole entry, looked up): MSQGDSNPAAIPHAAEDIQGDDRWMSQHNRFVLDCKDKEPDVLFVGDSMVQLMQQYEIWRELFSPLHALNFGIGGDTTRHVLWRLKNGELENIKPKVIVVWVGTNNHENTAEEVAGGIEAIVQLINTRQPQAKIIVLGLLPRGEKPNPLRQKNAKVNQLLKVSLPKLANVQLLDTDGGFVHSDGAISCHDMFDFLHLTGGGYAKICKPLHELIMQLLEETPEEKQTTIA
PAFAH1B3 FP inh: blocks human PAF acetylhydrolase 1B catalytic subunit 3 | Q15102 | 0.28% of 340,000 active | inhibition, % at 3.39 µM | recombinant PAFAH1B3, FP-rhodamine probe, fluorescence polarization;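 active = inhibition above the screen-wide average of all tested compounds plus 3 SD, cut at about 25% in these data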;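 note: 0% = enzyme with DMSO only and 100% = wells lacking PAFAH1B3 protein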
Target sequence (Q15102 whole entry, looked up): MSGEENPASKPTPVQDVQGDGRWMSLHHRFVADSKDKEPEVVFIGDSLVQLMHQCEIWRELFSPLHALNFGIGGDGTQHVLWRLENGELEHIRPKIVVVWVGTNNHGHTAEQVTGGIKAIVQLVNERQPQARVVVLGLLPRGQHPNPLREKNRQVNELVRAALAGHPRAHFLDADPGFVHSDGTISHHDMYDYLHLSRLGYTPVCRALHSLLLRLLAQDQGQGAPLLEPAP
pPAFAH FP inh: inhibitors of human plasma PAF acetylhydrolase (pPAFAH); Q13093; recombinant pPAFAH, FP-rhodamine probe fluorescence polarization; inhibition, % at 3.39 µM; 1.5% of 330,000 active; AID 463082;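 active = inhibition above the mean inhibition across the screen plus 3 SD, cut at about 25% in these data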;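 note: inhibitors block binding of the rhodamine activity-based probe so polarization drops; 0% = enzyme with DMSO and 100% = wells lacking pPAFAH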
PAFAH2 FP inh: PAFAH2 (human) inhibition. Q99487. recombinant PAFAH2, FP-rhodamine activity probe, fluorescence polarization. inhibition, % at 3.39 µM. 0.99% of 340,000 active. AID 492956;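 active = inhibition above the mean over all tested compounds plus 3 SD, cut at about 30% in these data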;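 note: inhibitors block probe labeling of enzyme so polarization drops; 0% = enzyme with DMSO and 100% = wells lacking PAFAH2 protein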
PAFAH2 FP conf: confirmation of human PAFAH2 inhibitors; shares compounds with PAFAH2 FP inh; recombinant PAFAH2, FP-rhodamine activity probe, fluorescence polarization; inhibition, % at 3.39 µM; 65% of 2,300 active;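 active = mean inhibition over three repeats above a set limit taken from the earlier primary screen, cut at about 30% in these data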;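 note: inhibitor blocks binding of rhodamine activity probe so polarization falls; 0% = enzyme with DMSO and 100% = wells lacking PAFAH2 protein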
The depositor's hits bear a star; nt = no result given.

SMILES	ARFGAP1 inhibitor	ASAP1 inh	PAFAH1B2 inh	PAFAH1B3 FP inh	pPAFAH FP inh	PAFAH2 FP inh	PAFAH2 FP conf
CCOc1ccccc1C(=O)OCC(=O)Nc1cc(S(=O)(=O)N2CCOCC2)ccc1C	5	-3	2	-1	0	32*	25
COc1cc(C(=O)OCC(=O)N2CCCCC2C)ccc1OCc1c(C)noc1C (stereo not drawn)	20	-11	2	1	5	32*	13
Cc1ccc(C(=O)OCC(=O)c2ccc(Br)cc2)cc1S(=O)(=O)N1CCOCC1	2	6	17	7	nt	34*	19
Cc1ccc(S(=O)(=O)N2CCOCC2)cc1NC(=O)COC(=O)c1ccc2c(c1)OCO2	7	-9	-1	-4	1	64*	52*
O=C(c1cccc(Cl)c1)N1CCC(=O)N([C@H](COCc2cccc(Cl)c2)Cc2ccccc2)CC1	-1	13	nt	nt	nt	nt	nt
COc1ccc(N2CCN(C(=O)CSc3ccccc3)CC2)cc1	2	0	0	8	14	-2	nt
COCc1cc(N2CCNC[C@H]2C)ccc1N1C[C@@H](C)O[C@@H](C)C1	4	-15	nt	nt	nt	nt	nt
COc1ccccc1CNC(=O)COC(=O)c1ccc(N2CCCC2=O)cc1	13	8	8	7	0	60*	46*
CCN(c1cccc(C)c1)C1C(=O)c2ccccc2N1C(C)=O (stereo not drawn)	-1	-8	12	6	0	38*	12
Oc1cc(NCc2ccc(F)cc2)cc2cccnc12	-5	-2	4	18	7	5	nt
COC(=O)C1=C(C)N(C)C(=NCc2ccccc2)NC1c1ccc(F)cc1 (stereo not drawn)	-7	-4	nt	nt	nt	nt	nt
Cc1cc(N2CCN(CC(C)(C)O)C[C@H]2C)ccc1N1CCN(Cc2ccccc2)[C@@H](C)C1	11	6	nt	nt	nt	nt	nt
O=C(C1=NOC2(C1)C(=O)Nc1ccccc12)N1CCCCC1 (stereo not drawn)	-14	1	nt	nt	nt	nt	nt
CC(NC(=O)C(NC(=O)OCc1ccccc1)C(C)O)C(=O)OCc1ccccc1 (stereo not drawn)	-11	-13	nt	nt	nt	nt	nt
O=C(OCCCc1cc2ccccc2c(=O)o1)c1ccc2c(c1)OCO2	-2	2	-2	0	8	38*	15
Cc1nn(-c2ccccc2)c(C)c1C(=O)OCC(=O)Nc1ccc2c(c1)OCO2	13	19	-1	7	6	35*	30*
COc1ccc(/C=C/C(=O)OCC(=O)NC2CCCC2)c(OC)c1	-16	-3	3	4	23	86*	85*
Nc1ccccc1-c1nc2ccccc2[nH]c1=O	2	3	-4	4	nt	0	nt
Cc1ccc(C(=O)OCC(=O)Nc2cc(S(=O)(=O)N3CCOCC3)ccc2C)cc1	-18	-11	1	3	5	68*	61*
O=C(COC(=O)c1cccs1)NC1CCCC1	1	15	-1	1	12	81*	74*
O=C(/C=C(\Nc1cc(Cl)c(F)c(Cl)c1)c1ccccc1)c1ccccc1	-1	-4	nt	nt	nt	nt	nt
O=C(COC(=O)c1ccc(Br)cc1)NCc1ccc(F)cc1	-6	4	0	10	20	42*	27
O=C(NC(=S)Nc1cc(S(=O)(=O)N2CCOCC2)ccc1O)c1ccco1	4	-8	4	12	7	44*	32*
O=C(COC(=O)/C=C/c1ccc(F)cc1)NC1CCCC1	9	-3	3	3	nt	79*	86*
CCc1c(-c2ccccc2Br)ncn1CCc1ccccc1OC	-13	-8	nt	nt	nt	nt	nt
Cc1ccc(NC(=O)COC(=O)C2CC2)cc1Cl	-4	0	2	-1	10	79*	69*
O=C(Nc1ccc(N2CCOCC2)cc1)c1ccc2nc(-c3ccco3)c(-c3ccco3)nc2c1	7	16	0	-2	16	0	nt
CCOC(=O)/C=C(\C)Sc1cc(=O)oc2ccccc12	14	4	11	9	-1	4	nt
COC(=O)c1ccccc1NC(=O)c1ccc(-c2ccccc2F)o1	6	-10	-1	-3	1	-4	nt

Assay outcomes deposited in PubChem by The Scripps Research Institute Molecular Screening Center.
